M5 ag: agonists of human muscarinic M5 receptor (CHRM5); P08912; CHO-K1 hM5 cells, Fluo-8 calcium fluorescence; 0% DMSO wells, 100% maximal acetylcholine response; activation, % at 3 µM; actives 0.19% (n = 360,000);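 active means activation above the run's mean over test compounds plus 3 SD, cut at about 23% in these data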;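 further: signal is peak over basal fluorescence ratio across the kinetic read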
CHRM5 PAM: CHRM5 positive allosteric modulation; CHO-K1 hM5, Fluo-8 calcium, ACh EC20 PAM; 0% = ACh EC20, 100% = ACh EC100; activation, % at 3 µM; actives 0.3% (n = 360,000);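 active means activation above the run cutoff, the mean activation of all test compounds plus 3 SD, cut at about 18% in these data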
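System: CHO-K1 cell line with stable human muscarinic M5 receptor expression | Also added: EC20 acetylcholine as agonist stimulus | Compound: One concentration, 3 µM final (nominal) | Timing: Fluo-8 loading 80 min at 37 °C plus 30 min room temperature | Measured by: Fluo-8 calcium dye fluorescence, kinetic read | Read-out basis: % activation, ACh-normalized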
CHRM1 agonist: human M1 muscarinic receptor agonism | activation, % at 3 µM | CHO-K1 hM1, Fluo-8 calcium fluorescence, agonist mode; 0% DMSO, 100% acetylcholine EC100 | P11229 | actives 0.33% (n = 360,000) | AID 588814;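 active means activation above the run's mean compound activation plus 3 SD, cut at about 16% in these data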;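 further: peak over basal fluorescence ratio within a 140 s kinetic read after compound addition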
Target sequence (P11229 whole entry, looked up): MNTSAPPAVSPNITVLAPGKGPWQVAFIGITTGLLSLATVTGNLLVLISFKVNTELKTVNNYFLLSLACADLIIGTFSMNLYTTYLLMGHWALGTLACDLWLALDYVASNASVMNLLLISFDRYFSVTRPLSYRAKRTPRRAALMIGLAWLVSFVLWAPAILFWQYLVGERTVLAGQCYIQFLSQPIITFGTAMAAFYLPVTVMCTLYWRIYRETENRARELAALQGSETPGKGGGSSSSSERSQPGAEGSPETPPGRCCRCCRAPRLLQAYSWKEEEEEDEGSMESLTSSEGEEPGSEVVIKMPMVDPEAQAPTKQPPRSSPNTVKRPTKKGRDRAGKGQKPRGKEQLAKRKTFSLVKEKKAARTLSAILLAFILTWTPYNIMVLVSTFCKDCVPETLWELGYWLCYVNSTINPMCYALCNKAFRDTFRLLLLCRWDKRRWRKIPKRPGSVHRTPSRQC
M1 antag: antagonists of human M1 muscarinic receptor; CHO-K1 hM1, Fluo-8 calcium fluorescence, ACh EC80 antagonist; inhibition, % at 3 µM; actives 1.3% (n = 360,000);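 active means percent inhibition above its own plate's cutoff, namely the mean of that plate's compound wells plus 3 SD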;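 further: peak over basal fluorescence ratio during 140 s after agonist addition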
M1 PAM: positive allosteric modulators of human M1 muscarinic receptor. CHO-K1 hM1, Fluo-8 calcium fluorescence, ACh EC20; 0% = ACh EC20, 100% = maximal ACh. activation, % at 3 µM. actives 0.088% (n = 360,000). AID 588819; in the data active means activation above about 19%, passing the limit was not always enough
CHRM5 antagonist: CHRM5 antagonism in calcium assay; P08912; CHO-hM5 cells, Fluo-8 calcium fluorescence, ACh EC80; actives 0.59% (n = 360,000); inhibition, % at 3 µM;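 active means inhibition above a per-plate cutoff, the mean of that plate's test compounds plus 3 SD, cut at about 27% in these data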
Of the large screens only hits and unclear results are named; the others gave an inactive call. An excerpt weighted towards active compounds, which were near 2% of everything screened.

CC1CCCCC1NC(=O)NC(=O)COC(=O)c1ccc(OC(F)F)cc1 (stereo not given)	none
COCCN(C(=O)Cc1coc2cc(C)c(C)cc12)c1c(N)n(Cc2ccccc2)c(=O)[nH]c1=O	CHRM5 antagonist 100
OCC1(Cc2cccc(C(F)(F)F)c2)CCN(Cc2cc(F)cc(F)c2)CC1	none
Clc1ccc(C[n+]2csc3ccccc32)cc1	none
O=C(NCCc1ccc(F)cc1)c1cccc2c1C(=O)c1ccc(N3CCC(Cc4ccccc4)CC3)cc1S2(=O)=O	CHRM1 agonist 20
O=C(Nc1ccc(F)cc1)C(c1ccncc1)N1CCN(C(=O)c2ccco2)CC1 (stereo not given)	CHRM5 PAM 20 (no result: CHRM1 agonist, M1 antag, M1 PAM)
CN1CCN(C2Cc3ccc(F)cc3Sc3cc(F)c(Cl)cc32)CC1 (stereo not given)	none
CC(=O)c1nn(-c2cccc(Br)c2)cc1C(=O)c1ccc2ccccc2c1	M1 antag 35
O=C(Nc1ccn(CCCN2CCN(c3ccccc3)CC2)c(=O)n1)OCc1ccccc1	none
OCC[C@H]1NCc2cc(CO)cc(-c3ccccc3)c21	none
Cc1cc(S(=O)(=O)NC(=O)[C@H]2O[C@@H](n3cnc4c(N)ncnc43)[C@H](O)[C@@H]2O)ccc1Br	none
Cc1c(NC(=S)NC(=O)c2ccccc2Cl)c(=O)n(-c2ccccc2)n1C	M1 PAM 29
CC(C)CNC(=O)C1(C)CCCN1C(=O)c1ccc2ccccc2n1 (stereo not given)	none
Cc1noc(C)c1C(=O)OC(C)C(=O)c1c[nH]c2ccccc12 (stereo not given)	none
COc1ccc(S(=O)(=O)Nc2ccccc2C(N)=O)cc1OC	none
Cc1cccc(S(=O)(=O)NNC(=O)Cc2cccn2C)c1	none
CC(=O)c1ccc(NC(=O)CCc2nnc3ccc(N4CCCC4)nn23)cc1	none
ON=C1CCC2CCCCC2C1 (stereo not given)	none
COCCNC(=O)C1(C)CCN(C(=O)c2cc(C)n(C(C)(C)C)n2)C1 (stereo not given)	none
CCOc1ccccc1/C=N/NC(=O)c1cccc(S(=O)(=O)N(CC)CC)c1	none
COc1ccc(N/C(N)=N/c2nc(C)cc(C)n2)cc1	none
N#CCCN=C(NS(=O)(=O)c1ccccc1)c1ccccc1	M1 PAM 28
CC(=O)CC(c1ccccc1)S(=O)(=O)c1ccc(C)cc1 (stereo not given)	M1 antag 27
CC1=C/C(=N\OS(=O)(=O)c2ccccc2)C(C)=CC1=O	M5 ag 44, M1 antag 32, CHRM5 antagonist 66
Cc1cc(-c2cn3ccccc3n2)c(C)n1-c1ccccc1	M1 antag 34
COc1cc(NC(=O)c2cc3cccc(OC)c3o2)cc(C(=O)Nc2cccc(C(F)(F)F)c2)c1	none
CC(C)(C)c1cc(CCC(=O)NNC(=S)NC(=O)c2ccccc2)cc(C(C)(C)C)c1O	CHRM1 agonist 81, M1 antag 49
COc1ccc(O)c(C(=O)c2cnn(C(=O)c3cccc(S(=O)(=O)N(C)C)c3)c2)c1	none
N#C/C(=C/c1ccc(N2CCOCC2)o1)C(=O)Nc1ccccc1	M5 ag 43, CHRM1 agonist 50, CHRM5 antagonist 27
Cc1ccccc1NC(=O)c1ccc(CN2CCC(Cc3ccccc3)CC2)cc1	M1 antag 55
Cc1ccc(CN(C)C(=O)c2ccc(S(=O)(=O)N(C)c3ccccc3)cc2)o1	M1 antag 40
CC1(C)CC2(OC2c2ccccc2[N+](=O)[O-])C(=O)c2ccccc21 (stereo not given)	none
COc1ccc(/C=C2\SC(=O)N(CC(=O)NCCC(C)C)C2=O)cc1OC	CHRM5 PAM 18.9
CC(=O)c1ccc(Nc2nc(C(C)N)cs2)cc1 (stereo not given)	none
C=CC[n+]1c(/C=C2\C=Cc3cc(C)ccc3N2CC)ccc2ccccc21	M1 antag 54, CHRM5 antagonist 37
FC(F)(F)c1cccc(NC(=S)N2CCN(c3cccc(C(F)(F)F)c3)CC2)c1	M1 antag 38
COc1ccc(NC(=O)[C@@H]2[C@@H]3C(=O)N(C4CCCCC4)C(=O)[C@@H]3C3c4ccccc4C=CN32)cc1 (stereo not given in full)	CHRM1 agonist 65, M1 antag 25
Cc1ccc(NC(=O)c2ncn(CCCN(CCCn3cnc(C(=O)Nc4ccc(C)c(C)c4)n3)Cc3ccc4[nH]ccc4c3)n2)cc1C	none
Cc1ccc(S(=O)(=O)N2CCN(c3cc4c(cc3[N+](=O)[O-])n(C)c(=O)n4C)CC2)cc1	M1 antag 52
CCOC(=O)C1C(C(=O)OCC)C(C)(C)C1N(C)C (stereo not given)	none
C[C@@H]1CN([C@H](C)CO)C(=O)CCCn2nncc2CO[C@H]1CN(C)Cc1ccncc1	none
C[C@H](CO)N1C[C@H](C)[C@H](CN(C)Cc2ccncc2)OCc2ccccc2-c2c(n(C)c3ccccc23)C1=O	none
CN(C)CCCn1c(=O)n(Cc2ccco2)c(=O)c2c3c(sc21)CCCCC3	CHRM5 PAM 18
O=C(Nc1cccc(-c2cccc(Cl)c2)c1)C1CCN(Cc2nccs2)CC1	none
CCN(CC)CCCn1c2c(c(SCC(=O)Nc3ccc(F)c(F)c3)nc1=O)CCC2	none
Cc1cc(C)c(N(CC(=O)NCc2ccccc2)C(=O)c2csnn2)c(C)c1	CHRM5 PAM 23
NC(=O)C1CCN(c2ncc(C(F)(F)F)cc2Cl)CC1	M1 antag 39.5
c1ccc(-c2cc(CSc3nc4ccccc4[nH]3)on2)cc1	M1 antag 21
O=C(Nc1ccccc1Cl)N1CCN(c2ccc3nnc(-c4ccccc4)n3n2)CC1	none
COC(=O)c1sccc1NC(=O)c1cc(-c2cc(C)ccc2C)nc2ccccc12	none
Cc1ccc(C(=O)Cn2c(C)cc(C)c(C#N)c2=O)cc1	CHRM5 PAM 29
C[C@@H]1CCCCO[C@H](CN(C)C(=O)Nc2cccc3ccccc23)[C@@H](C)CN([C@H](C)CO)C(=O)c2cc(NC(=O)c3ccccc3)ccc2O1	none
CCC(C)NC(C(=O)Nc1ccc(Cl)c([N+](=O)[O-])c1)c1ccccc1 (stereo not given)	none
COc1ccc(Br)cc1C1=CC(=O)C[C@H](c2ccc(F)cc2)C1	none
O=C1NC[C@@H](CCCCN2C[C@H](Cc3ccc(O)cc3)N(CCc3ccccc3)C(=O)C2=O)N(Cc2ccccc2)C1=O	none (no result: CHRM1 agonist, M1 antag, M1 PAM)
Cc1onc(-c2c(F)cccc2Cl)c1C(=O)OCC(=O)N(C)c1ccccc1	none
CCN(CC)C(=O)C1CCCN(c2ncnc3c2cnn3-c2cccc(C)c2)C1 (stereo not given)	none
O=C(COc1ccc(Cl)cc1Br)NC(=O)NC1CCCC1	M1 antag 31

Bioassay records (PubChem BioAssay)
